Experimental data published in paper PMC3942533 (Journal of medicinal chemistry, 2013).
Counter-ions that a name gives are not always drawn. Like-named read-outs stand apart in the source and are kept apart here.

Key:
mouse vas deferens (δ) [1] = assay: MVD isolated tissue bioassay; format: biochemical; settings: read-out: MVD (δ) IC50; 50% inhibition of muscle contraction, n = 4, ±SEM
[2] = system: guinea pig ileum/longitudinal muscle myenteric plexus (μ); assay: GPI isolated tissue bioassay; format: biochemical; settings: for IC50: read-out: GPI (μ) IC50, 50% inhibition of muscle contraction, n = 4, ±SEM
[3] = Enzymatic stability in human plasma; format: in vitro ADME; settings: 37 °C, compared with Biphalin
Procedure, shortened: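 Test compound incubated in human plasma at 37 °C, with stability followed as a curve over time. Three independent experiments (n = 3), reported as mean ± SEM. Groups compared by two-way ANOVA with Bonferroni post hoc comparisons.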

mouse hot plate = assay: Hot plate antinociception test; format: in vivo; settings: mice, icv 0.6 nmol, 30 and 45 min after administration
Procedure, shortened: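 Mice received the test compound locally (icv, 0.6 nmol) or systemically (iv, 3000 nmol) and were assessed on the hot plate, with morphine as a reference. Antinociception expressed as % MPE over time and reported as mean ± SEM. Compared with vehicle-treated animals by two-way ANOVA and Bonferroni post hoc tests; significance P < 0.05.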

[4] = system: guinea pig ileum/longitudinal muscle myenteric plexus (μ); settings: read-out: GPI (μ) IC50; ±SEM; ref [1b] and [13]; cited from earlier work
mouse vas deferens (δ) [5] = settings: read-out: MVD (δ) IC50; ±SEM; ref [1b] and [13]; cited from earlier work

Q: Which IC50 (mouse vas deferens (δ) [1]) does the source give for `C[C@@H](NC(=O)[C@@H](N)Cc1ccc(O)cc1)C(=O)NCCC(=O)N[C@@H](Cc1ccccc1)C(=O)NNC(=O)[C@H](Cc1ccccc1)NC(=O)CCNC(=O)[C@@H](C)NC(=O)[C@@H](N)Cc1ccc(O)cc1` [Compound 2, 2 TFA·(Tyr-D-Ala-βAla-Phe-NH)2] here?
A: The IC50 was 1300 ± 221 nM.

Q: And the “GPI (μ) inhibition at fixed concentration” value ([2]; at 1 μM)?
A: The value was 9.2% at 1 μM.

Q: And the “IC50 (GPI)/IC50 (MVD)” value ([2]; ratio)?
A: The value was >0.75.

Q: Which IC50 (mouse vas deferens (δ) [1]) does the source give for `C[C@@H](NC(=O)[C@@H](N)Cc1ccc(O)cc1)C(=O)NCC(=O)N[C@H](CC(=O)NNC(=O)C[C@H](Cc1ccccc1)NC(=O)CNC(=O)[C@@H](C)NC(=O)[C@@H](N)Cc1ccc(O)cc1)Cc1ccccc1` [Compound 1, 2 TFA·(Tyr-D-Ala-Gly-hβ^3Phe-NH)2] here?
A: Its IC50 is 33 ± 9.4 nM.

Q: What about the “enzymatic stability, remaining parent compound versus time” value [3] of the same compound?
A: The value was “increased stability”.

Q: What about the “MPE (antinociceptive effect)” value (mouse hot plate) of the same compound?
A: The value was 100%.

Q: And the IC50 [2]?
A: Its IC50 is 50 ± 6.5 nM.

Q: Which IC50 (mouse vas deferens (δ) [1]) does the source give for `C[C@@H](NC(=O)C[C@@H](N)Cc1ccc(O)cc1)C(=O)NCC(=O)N[C@@H](Cc1ccccc1)C(=O)NNC(=O)[C@H](Cc1ccccc1)NC(=O)CNC(=O)[C@@H](C)NC(=O)C[C@@H](N)Cc1ccc(O)cc1` [Compound 4, 2 TFA·(hβ^3Tyr-D-Ala-Gly-Phe-NH)2] here?
A: Its IC50 is 710 ± 97 nM.

Q: What about the IC50 [2] of the same compound?
A: The IC50 was 670 ± 139 nM.

Q: Which IC50 [4] does the source give for Biphalin [Bph] here?
A: The IC50 was 8.8 ± 0.3 nM.

Q: What about the IC50 (mouse vas deferens (δ) [5]) of the same compound?
A: The IC50 was 2.7 ± 1.5 nM.
